According to ChEMBL document CHEMBL2434856, “Synthesis and in vitro and in vivo evaluation of antimalarial polyamines” (Eur J Med Chem, 2013):
The source made the active and inactive calls. The rule behind the calls is not given here.

Tests used:
L6 = test: Cytotoxicity against rat L6 cells; type: cell-based
Procedure, shortened: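 Rat skeletal myoblast L6 cell line, tested alongside the P. falciparum K1 assay so that a selectivity index (IC50 L6 / IC50 Pf) could be derived. Read-out is IC50 in µM, reported as the mean of duplicate assays.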

[1] = Selectivity index, ratio of IC50 for rat L6 cells to IC50 for erythrocytic stage of chloroquine and pyrimethamine-resistant Plasmodium falciparum K1; type: toxicity, cell-based; details: read-out: Ratio IC50
Procedure, shortened: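 Selectivity index calculated as the IC50 against rat L6 skeletal myoblasts divided by the IC50 against the erythrocytic stage of P. falciparum K1, both in µM. Chloroquine served as the positive control in the parasite assay. IC50 values are means of duplicate assays.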

Plasmodium falciparum = test: Antimalarial activity against erythrocytic stage of chloroquine and pyrimethamine-resistant Plasmodium falciparum K1; type: functional, organism-based
Procedure, shortened: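 P. falciparum K1 (chloroquine- and pyrimethamine-resistant), erythrocytic stage, growth inhibition read as IC50 in µM. Chloroquine served as the positive control. Values are means of duplicate assays.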

Plasmodium berghei [2] = test: Antimalarial activity against GFP-transfected Plasmodium berghei ANKA infected in NMRI mouse assessed as increase of mean survival time at 20 mg/kg, ip qd for 4 days
Mus musculus [3] = test: Acute toxicity in NMRI mouse infected with GFP-transfected Plasmodium berghei ANKA at 100 mg/kg, ip; type: organism-based; set-up: dose 100 mg/kg, route intraperitoneal; details: in vivo
Plasmodium berghei [4] = test: Antimalarial activity against GFP-transfected Plasmodium berghei ANKA infected in NMRI mouse assessed as reduction of parasitaemia at 20 mg/kg, ip qd for 4 days
Mus musculus [5] = test: Acute toxicity in NMRI mouse infected with GFP-transfected Plasmodium berghei ANKA at 150 mg/kg, ip; type: organism-based; set-up: dose 150 mg/kg, route intraperitoneal; details: in vivo
Plasmodium berghei [6] = test: Antimalarial activity against GFP-transfected Plasmodium berghei ANKA infected in NMRI mouse assessed as reduction of parasitaemia at 30 mg/kg, ip qd for 4 days; set-up: scale not given: the % may be the effect or the level left; details: route intraperitoneal
Plasmodium berghei [7] = test: Antimalarial activity against GFP-transfected Plasmodium berghei ANKA infected in NMRI mouse assessed as increase of mean survival time at 30 mg/kg, ip qd for 4 days
Plasmodium berghei [8] = test: Antimalarial activity against GFP-transfected Plasmodium berghei ANKA infected in NMRI mouse assessed as increase of mean survival time at 50 mg/kg, ip qd for 4 days
Plasmodium berghei [9] = test: Antimalarial activity against GFP-transfected Plasmodium berghei ANKA infected in NMRI mouse assessed as reduction of parasitaemia at 50 mg/kg, ip qd for 4 days

CC(C)(C)OC(=O)N(CCCCCCCCCCCCN(CCCNC(=O)CCc1ccccc1O)C(=O)OC(C)(C)C)CCCNC(=O)CCc1ccccc1O
IC50 (L6): 3600 nM
selectivity ratio [1]: 28
IC50 (Plasmodium falciparum): 130 nM

O=C(CCc1ccccc1)NCCCNCCCCCCCCCCCCNCCCNC(=O)CCc1ccccc1
IC50 (L6): 6900 nM
selectivity ratio [1]: 95
IC50 (Plasmodium falciparum): 73 nM

COc1ccccc1CC(=O)NCCCNCCCCCCCCCCCCNCCCNC(=O)Cc1ccccc1OC
IC50 (L6): 21000 nM
selectivity ratio [1]: 269
IC50 (Plasmodium falciparum): 78 nM

O=C(Cc1ccccc1)NCCCNCCCCCCCCNCCCNC(=O)Cc1ccccc1
Activity (Plasmodium berghei [2]): inactive
IC50 (L6): 74000 nM
Activity (Mus musculus [3]): Toxic
selectivity ratio [1]: 4930
IC50 (Plasmodium falciparum): 15 nM
Activity (Plasmodium berghei [4]): inactive

CC(C)(C)OC(=O)N(CCCCCCCCCCCCN(CCCNC(=O)CCc1ccccc1)C(=O)OC(C)(C)C)CCCNC(=O)CCc1ccccc1
IC50 (L6): 4000 nM
selectivity ratio [1]: 17
IC50 (Plasmodium falciparum): 240 nM

O=C(Cc1ccccc1O)NCCCNCCCCNCCCNC(=O)Cc1ccccc1O
Activity (Mus musculus [5]): Toxic
Activity (Plasmodium berghei [6]): 27.9%
Activity (Plasmodium berghei [7]): inactive

COc1ccc(OC)c(CCC(=O)NCCCNCCCCCCCCCCCCNCCCNC(=O)CCc2cc(OC)ccc2OC)c1
IC50 (L6): 6500 nM
selectivity ratio [1]: 59
IC50 (Plasmodium falciparum): 110 nM

O=C(NCCCNCCCCCCCCCCCCNCCCNC(=O)c1ccccc1O)c1ccccc1O
IC50 (L6): 2500 nM
selectivity ratio [1]: 6.6
IC50 (Plasmodium falciparum): 380 nM

CC(C)(C)OC(=O)N(CCCCCCCCCCCCN(CCCNC(=O)c1ccccc1O)C(=O)OC(C)(C)C)CCCNC(=O)c1ccccc1O
IC50 (L6): 93000 nM
selectivity ratio [1]: 186
IC50 (Plasmodium falciparum): 500 nM

COc1ccc(OC)c(CC(=O)NCCCNCCCCCCCCNCCCNC(=O)Cc2cc(OC)ccc2OC)c1
IC50 (L6): 61000 nM
selectivity ratio [1]: 5080
IC50 (Plasmodium falciparum): 12 nM

COc1ccc(CCC(=O)NCCCNCCCCCCCCCCCCNCCCNC(=O)CCc2ccc(OC)c(OC)c2)cc1OC
IC50 (L6): 57000 nM
selectivity ratio [1]: 803
IC50 (Plasmodium falciparum): 71 nM

CC(C)(C)OC(=O)N(CCCCCCCCCCCCN(CCCNC(=O)c1ccccc1)C(=O)OC(C)(C)C)CCCNC(=O)c1ccccc1
IC50 (L6): 8300 nM
selectivity ratio [1]: 52
IC50 (Plasmodium falciparum): 160 nM

COc1ccc(CCC(=O)NCCCN(CCCCCCCCCCCCN(CCCNC(=O)CCc2ccc(OC)c(OC)c2)C(=O)OC(C)(C)C)C(=O)OC(C)(C)C)cc1OC
IC50 (L6): 2500 nM
selectivity ratio [1]: 38
IC50 (Plasmodium falciparum): 66 nM

O=C(NCCCNCCCCNCCCNC(=O)c1ccccc1O)c1ccccc1O
IC50 (L6): 83000 nM
selectivity ratio [1]: 44
IC50 (Plasmodium falciparum): 1900 nM

COc1ccc(OC)c(C(=O)NCCCNCCCCCCCCCCCCNCCCNC(=O)c2cc(OC)ccc2OC)c1
IC50 (L6): 2200 nM
selectivity ratio [1]: 5.6
IC50 (Plasmodium falciparum): 390 nM

COc1ccc(OC)c(CC(=O)NCCCN(CCCCCCCCCCCCN(CCCNC(=O)Cc2cc(OC)ccc2OC)C(=O)OC(C)(C)C)C(=O)OC(C)(C)C)c1
IC50 (L6): 2200 nM
selectivity ratio [1]: 14
IC50 (Plasmodium falciparum): 160 nM

COc1ccc(OC)c(CCC(=O)NCCCNCCCCNCCCNC(=O)CCc2cc(OC)ccc2OC)c1
IC50 (L6): 99000 nM
selectivity ratio [1]: 16200
IC50 (Plasmodium falciparum): 6.1 nM

CC(C)(C)OC(=O)N(CCCCCCCCN(CCCNC(=O)Cc1ccccc1O)C(=O)OC(C)(C)C)CCCNC(=O)Cc1ccccc1O
IC50 (L6): 16000 nM
selectivity ratio [1]: 22
IC50 (Plasmodium falciparum): 730 nM

O=C(Cc1ccccc1O)NCCCNCCCCCCCCNCCCNC(=O)Cc1ccccc1O
IC50 (L6): 55000 nM
selectivity ratio [1]: 42300
IC50 (Plasmodium falciparum): 1.3 nM

O=C(Cc1ccccc1O)NCCCNCCCCCCCCCCCCNCCCNC(=O)Cc1ccccc1O
IC50 (L6): 42000 nM
selectivity ratio [1]: 4880
IC50 (Plasmodium falciparum): 8.6 nM

O=C(CCc1ccccc1O)NCCCNCCCCCCCCCCCCNCCCNC(=O)CCc1ccccc1O
IC50 (L6): 62000 nM
selectivity ratio [1]: 6530
IC50 (Plasmodium falciparum): 9.5 nM

O=C(NCCCNCCCCCCCCCCCCNCCCNC(=O)c1ccccc1)c1ccccc1
IC50 (L6): 6900 nM
selectivity ratio [1]: 43
IC50 (Plasmodium falciparum): 160 nM

COc1ccc(CC(=O)NCCCNCCCCCCCCCCCCNCCCNC(=O)Cc2ccc(OC)cc2)cc1
IC50 (L6): 19000 nM
selectivity ratio [1]: 95
IC50 (Plasmodium falciparum): 200 nM

COc1ccc(OC)c(CC(=O)NCCCNCCCCCCCCCCCCNCCCNC(=O)Cc2cc(OC)ccc2OC)c1
IC50 (L6): 23000 nM
selectivity ratio [1]: 121
IC50 (Plasmodium falciparum): 190 nM

CC(C)(C)OC(=O)N(CCCCCCCCCCCCN(CCCNC(=O)Cc1ccccc1O)C(=O)OC(C)(C)C)CCCNC(=O)Cc1ccccc1O
IC50 (L6): 10000 nM
selectivity ratio [1]: 59
IC50 (Plasmodium falciparum): 170 nM

O=C(Cc1ccccc1)NCCCNCCCCCCCCCCCCNCCCNC(=O)Cc1ccccc1
IC50 (L6): 22000 nM
selectivity ratio [1]: 138
IC50 (Plasmodium falciparum): 160 nM

COc1ccc(CC(=O)NCCCN(CCCCCCCCCCCCN(CCCNC(=O)Cc2ccc(OC)cc2)C(=O)OC(C)(C)C)C(=O)OC(C)(C)C)cc1
IC50 (L6): 4700 nM
selectivity ratio [1]: 22
IC50 (Plasmodium falciparum): 210 nM

COc1ccc(CCC(=O)NCCCNCCCCNCCCNC(=O)CCc2ccc(OC)c(OC)c2)cc1OC
IC50 (L6): 73000 nM
selectivity ratio [1]: 160
IC50 (Plasmodium falciparum): 460 nM

O=C(CCc1ccccc1O)NCCCNCCCCNCCCNC(=O)CCc1ccccc1O
IC50 (L6): 86000 nM
Activity (Plasmodium berghei [8]): inactive
selectivity ratio [1]: 5700
IC50 (Plasmodium falciparum): 15 nM
Activity (Mus musculus [5]): Non-toxic
Activity (Plasmodium berghei [9]): inactive

O=C(CCc1ccccc1)NCCCNCCCCNCCCNC(=O)CCc1ccccc1
IC50 (L6): 91000 nM
selectivity ratio [1]: 910
IC50 (Plasmodium falciparum): 100 nM

COc1ccc(OC)c(CC(=O)NCCCN(CCCCCCCCN(CCCNC(=O)Cc2cc(OC)ccc2OC)C(=O)OC(C)(C)C)C(=O)OC(C)(C)C)c1
IC50 (L6): 1900 nM
selectivity ratio [1]: 40
IC50 (Plasmodium falciparum): 48 nM

O=C(NCCCNCCCCNCCCNC(=O)c1ccccc1)c1ccccc1
IC50 (L6): 89000 nM
selectivity ratio [1]: 200
IC50 (Plasmodium falciparum): 450 nM

COc1ccccc1CC(=O)NCCCN(CCCCCCCCCCCCN(CCCNC(=O)Cc1ccccc1OC)C(=O)OC(C)(C)C)C(=O)OC(C)(C)C
IC50 (L6): 2700 nM
selectivity ratio [1]: 5.9
IC50 (Plasmodium falciparum): 460 nM

CC(C)(C)OC(=O)N(CCCCCCCCN(CCCNC(=O)Cc1ccccc1)C(=O)OC(C)(C)C)CCCNC(=O)Cc1ccccc1
IC50 (L6): 8600 nM
selectivity ratio [1]: 18
IC50 (Plasmodium falciparum): 470 nM

COc1ccc(OC)c(C(=O)NCCCN(CCCCCCCCCCCCN(CCCNC(=O)c2cc(OC)ccc2OC)C(=O)OC(C)(C)C)C(=O)OC(C)(C)C)c1
IC50 (L6): 1800 nM
selectivity ratio [1]: 10
IC50 (Plasmodium falciparum): 180 nM

COc1ccc(OC)c(CCC(=O)NCCCN(CCCCCCCCCCCCN(CCCNC(=O)CCc2cc(OC)ccc2OC)C(=O)OC(C)(C)C)C(=O)OC(C)(C)C)c1
IC50 (L6): 2300 nM
selectivity ratio [1]: 13
IC50 (Plasmodium falciparum): 180 nM

CC(C)(C)OC(=O)N(CCCCCCCCCCCCN(CCCNC(=O)Cc1ccccc1)C(=O)OC(C)(C)C)CCCNC(=O)Cc1ccccc1
IC50 (L6): 8200 nM
selectivity ratio [1]: 32
IC50 (Plasmodium falciparum): 260 nM

COc1ccc(OC)c(C(=O)NCCCNCCCCNCCCNC(=O)c2cc(OC)ccc2OC)c1
IC50 (L6): 75000 nM
selectivity ratio [1]: 81
IC50 (Plasmodium falciparum): 930 nM
